Reference: paper PMC12594766 (Nature Communications, 2025)
≈ marks a conversion by molar mass, not a printed value.

Experiments:
[1] = tested on: S. aureus USA300 (MRSA); test: MIC against multidrug-resistant strain; type: cell-based; conditions: Staphylococcus aureus
Outline: (§1)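 Broth microdilution in non-cation-adjusted Mueller-Hinton broth. Bacteria were subcultured to OD 0.2–0.3 (about 10^8 CFU/mL), then diluted to about 10^5 CFU/mL final. Test compound stock was in DI water. Twofold dilutions gave 512 to 1 µg/mL final. Plates were incubated 18-20 h at 37 °C and read at OD600.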

[2] = tested on: S. aureus USA300 (LAC); test: MIC against multidrug-resistant strain; type: cell-based; conditions: Staphylococcus aureus
Outline: as §1

[3] = tested on: S. aureus BAA39 (MRSA); test: MIC against multidrug-resistant strain; type: cell-based; conditions: Staphylococcus aureus
Outline: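 Broth microdilution in non-cation-adjusted Mueller-Hinton broth. Bacteria were subcultured to OD 0.2–0.3 (about 10^8 CFU/mL) and diluted to give about 10^5 CFU/mL in wells. The test compound stock was in DI water, serially diluted twofold to final 512–1 µg/mL. Plates were incubated at 37 °C for 18–20 h and read at OD600.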

[4] = tested on: K. pneumoniae KPNR; test: MIC against multidrug-resistant strain; type: cell-based; conditions: Klebsiella pneumoniae
[5] = tested on: P. aeruginosa BAA-2797; test: Murine neutropenic thigh infection model; type: in vivo, balb/c mice; conditions: 2 doses of 15 mg/kg s.c. at 2, 6 h, 26 h
Outline: (§2)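 Infection was intramuscular into the right thigh: P. aeruginosa BAA-2797 at 10^5, K. pneumoniae KPNR at 10^6, or MRSA at 10^5 CFU/mL. PBS, test compound or imipenem was given s.c. at 15 mg/kg at 2 and 6 h (n = 6). Thighs were homogenised at 26 h for CFU.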

[6] = conventional antibiotics, literature values; cited from earlier work
[7] = tested on: P. aeruginosa BAA-2797; test: Murine systemic; type: in vivo, balb/c mice; conditions: P. aeruginosa BAA-2797 peritonitis; single dose 10 mg/kg i.p. at 2 h; n = 6
Outline: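 Female BALB/c mice, 7–8 weeks, were infected i.p. with P. aeruginosa BAA-2797 (10^6 CFU/mL) in PBS containing 5% mucin. At 2 h post-infection they received a single i.p. dose of PBS, test compound (10 mg/kg) or imipenem (10 mg/kg), n = 6. Survival was monitored for up to 7 days.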

[8] = tested on: K. pneumoniae KPNR; test: Murine neutropenic thigh infection model; type: in vivo, balb/c mice; conditions: 2 doses of 15 mg/kg s.c. at 2, 6 h, 26 h
Outline: as §2

[9] = tested on: P. aeruginosa PAO1; test: Murine lung infection model; type: in vivo, balb/c mice; conditions: 10 mg/kg intranasal at 2, 8, 26 h
Outline: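 Infection was intranasal with P. aeruginosa PAO1 (10^4 CFU/mL inoculum). PBS, test compound or imipenem was given intranasally at 10 mg/kg at 2, 8 and 26 h post-infection (n = 6). Lungs were homogenised at 38 h for CFU. Survival was followed for up to 7 days.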

[10] = tested on: P. aeruginosa PAO1; test: Resistance frequency determination; type: cell-based; conditions: 10× MIC
[11] = tested on: MRSA; test: Murine neutropenic thigh infection model; type: in vivo, balb/c mice; conditions: 2 doses of 15 mg/kg s.c. at 2, 6 h, 26 h
Outline: as §2

| SMILES | MIC [1] [µg/mL] | MIC [2] [µg/mL] | MIC [3] [µg/mL] | MIC [4] [µg/mL] | CFU reduction in thigh vs PBS (-) [5] [log10] | half-life (T1/2) [6] [min] | survival (mice rescued) [7] | CFU reduction in thigh vs PBS (-) [8] [log10] | reduction of bacterial burden in lung tissues ([9]; P. aeruginosa PAO1, 38 h) [log10] | survival (mice rescued) ([9]; P. aeruginosa PAO1 lung infection, n = 6) | selection of resistant escape mutants [10] | CFU reduction in thigh vs PBS (-) [11] [log10] |
| --- | --- | --- | --- | --- | --- | --- | --- | --- | --- | --- | --- | --- |
| O=C(O)c1cn(C2CC2)c2cc(N3CCNCC3)c(F)cc2c1=O [CIP, ciprofloxacin] | < 1 | 8 (≈ 24.1 µM) | 4 (≈ 12.1 µM) | – | – | – | – | – | – | – | – | – |
| C[C@@H](O)[C@H]1C(=O)N2C(C(=O)O)=C(SCCN=CN)C[C@H]12 [IMP, imipenem] | < 1 | < 1 | < 1 | 4 (≈ 13.4 µM) | 0.1 | 12 | succumbed to the infection | 1.4 | 4.7 | 5 out of 6 | resistant strains developed | – |
| CN[C@H](CC(C)C)C(=O)N[C@H]1C(=O)N[C@@H](CC(N)=O)C(=O)N[C@H]2C(=O)N[C@H]3C(=O)N[C@H](C(=O)N[C@H](C(=O)O)c4cc(O)cc(O)c4-c4cc3ccc4O)[C@H](O)c3ccc(c(Cl)c3)Oc3cc2cc(c3O[C@@H]2O[C@H](CO)[C@@H](O)[C@H](O)[C@H]2O[C@H]2C[C@](C)(N)[C@H](O)[C@H](C)O2)Oc2ccc(cc2Cl)[C@H]1O [VAN, vancomycin] | < 1 | < 1 | 1 (≈ 0.69 µM) | – | – | – | – | – | – | – | – | 2.3 |
| C[C@@H](O)[C@H]1C(=O)N2C(C(=O)O)=C(S[C@@H]3CN[C@H](C(=O)N(C)C)C3)[C@H](C)[C@H]12 [meropenem] | – | – | – | – | – | 6 | – | – | – | – | – | – |
